High-throughput results: PubChem BioAssay, Johns Hopkins Ion Channel Center
MrgX1 ag: agonists of human MrgX1 receptor, primary screen, HEK293 cells, Fluo-4 calcium flux. B-score at 10 µM. AID 588627, 2011. Fluo-4 calcium fluorescence, agonist mode; hits give high values. 310,000 tested, 0.44% active;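 active = calcium response B-score plate-corrected fluorescence ratio at least 3 library SD, with starting fluorescence B-score inside 5 SD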
Target sequence (Q96LB2 whole entry, looked up): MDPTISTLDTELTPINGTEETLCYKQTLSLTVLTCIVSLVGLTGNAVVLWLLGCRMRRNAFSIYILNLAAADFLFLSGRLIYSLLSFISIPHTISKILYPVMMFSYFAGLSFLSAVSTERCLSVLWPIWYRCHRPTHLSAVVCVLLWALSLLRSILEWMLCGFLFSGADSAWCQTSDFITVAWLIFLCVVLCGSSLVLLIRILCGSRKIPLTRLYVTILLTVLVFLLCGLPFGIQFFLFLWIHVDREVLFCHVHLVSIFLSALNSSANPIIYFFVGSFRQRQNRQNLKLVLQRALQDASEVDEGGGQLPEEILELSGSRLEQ
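System – MrgX1-expressing HEK293 cells · Incubation – cells plated overnight, dye loaded 0.5 h 37 °C, 0.5 h room temperature · Technique – kinetic Fluo-4 NW fluorescence of intracellular calcium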
RGS4 pot: RGS4 potentiators or activators, primary screen, cell-based, HEK293 M3R inducible RGS4, calcium flux. 310,000 tested, 0.92% active. AID 463111, 2010. carbachol calcium flux Fluo4; hits give low values. B-score at 10 µM;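 active = B-score of the integrated calcium signal more than 4 SD below the library mean, with starting fluorescence not abnormally high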;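 note: negative B-score means reduced calcium response which marks RGS4 activation or potentiation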
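Assay system: HEK293 FlpIn-TREx cells, stable M3R, doxycycline-inducible RGS4 / Probe or stimulus: carbachol, ECmax concentration / Times: overnight RGS4 induction, 30 min dye load 37 °C, 20 min compound RT / Signal: kinetic calcium fluorescence imaging with Fluo4-AM dye, 2 µM / Measure: Agonist-evoked peak-minus-minimum fluorescence over baseline, integrated ratio, B score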
RGS4 block: RGS4 inhibitors, primary screen, cell-based, HEK293 M3R inducible RGS4, calcium flux. Fluo-4 calcium flux; hits give high values; triggered by carbachol at its EC20. 310,000 tested, 0.45% active. Regulator of G-protein signaling 4 (Homo sapiens), P49798. B-score at 10 µM;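 active = B-score, a plate-corrected calcium signal, over three deviations above library mean, with baseline fluorescence within five deviations of library mean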;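 note: RGS4 expression induced by doxycycline in cells with stable M3 receptor; B-score is computed from the integrated fluorescence ratio over baseline after carbachol; higher B-score means a larger calcium signal and so more RGS4 inhibition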
Target sequence (P49798 whole entry, looked up): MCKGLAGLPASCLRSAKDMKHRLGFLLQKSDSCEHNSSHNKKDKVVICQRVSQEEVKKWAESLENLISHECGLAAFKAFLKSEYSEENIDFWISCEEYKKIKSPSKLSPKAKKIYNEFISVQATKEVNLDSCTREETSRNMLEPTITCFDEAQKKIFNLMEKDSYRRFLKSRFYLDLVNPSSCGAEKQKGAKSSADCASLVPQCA
MrgX1 antag: antagonists of human MrgX1 receptor, primary screen, HEK293 cells, Fluo-4 calcium flux; 310,000 tested, 1.3% active; BAM8-22 antagonism; hits give low values; B-score at 10 µM; Mas-related G-protein coupled receptor member X1 (Homo sapiens), Q96LB2;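 active = calcium-response B-score plate-corrected more than 3 library SD below zero, starting fluorescence within 5 deviations, no agonist response on first addition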;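 note: peak minus trough fluorescence over baseline after final BAM8-22 challenge near maximal dose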
MrgX1 PAM: positive allosteric modulators of MrgX1, primary screen, HEK293 cells, Fluo-4 calcium flux. 310,000 tested, 0.63% active. FDSS; hits give high values. B-score at 10 µM. Mas-related G-protein coupled receptor member X1 (Homo sapiens), Q96LB2;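 active = plate-corrected calcium response at least 3 library SD above typical, normal starting fluorescence, not activating the receptor alone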;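 note: compound read alongside a low EC10 to EC30 dose of BAM8-22 agonist; peak minus trough fluorescence over baseline measured at the second addition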
* hit, by the source's call. This is a sample that favours compounds with a hit; in the whole collection about 3.5% have one here.

For Cc1ncc(C[n+]2csc(CCOC(=O)C34CC5CC(CC(C5)C3)C4)c2C)c(N)n1 the results were MrgX1 ag inactive, RGS4 pot inactive, RGS4 block inactive, MrgX1 antag inactive and MrgX1 PAM inactive.
Screening Clc1ccc(-n2nnnc2-c2cnc(-c3ccncc3)nc2-c2cccs2)cc1 returned MrgX1 ag inactive, RGS4 pot inactive, RGS4 block inactive, MrgX1 antag inactive and MrgX1 PAM inactive.
For CCCCn1c(SCc2nc(N)nc(N3CCCCC3)n2)nc2c1c(=O)n(C)c(=O)n2C the results were MrgX1 ag inactive, RGS4 pot inactive, RGS4 block inactive, MrgX1 antag inactive and MrgX1 PAM inactive.
N#Cc1ccsc1NC(=O)c1ccc(Cl)c([N+](=O)[O-])c1 was read as MrgX1 ag inactive, RGS4 pot inactive, RGS4 block inactive, MrgX1 antag -4.9* and MrgX1 PAM inactive.
CCN1CCN(S(=O)(=O)c2ccc(Cl)c(C(=O)NC(C)c3ccccc3Cl)c2)CC1 (stereo not given) was read as MrgX1 ag inactive, RGS4 pot inactive, RGS4 block inactive, MrgX1 antag -5.4* and MrgX1 PAM inactive.
`O=c1cc(N2CCCCC2)c(-c2ccccc2)nn1Cc1ccc(Cl)cc1Cl` gave MrgX1 ag inactive, RGS4 pot -8.7*, RGS4 block inactive, MrgX1 antag inactive and MrgX1 PAM inactive.
CCOC(=O)CC1COCCN1Cc1cn[nH]c1-c1cc(OC)c(OC)c(OC)c1 (stereo not given) was read as MrgX1 ag inactive, RGS4 pot inactive, RGS4 block inactive, MrgX1 antag inactive and MrgX1 PAM inactive.
CCN(NC(=O)C(O)(c1ccc(F)cc1)c1ccc(F)cc1)C(=O)c1ccccc1 was read as MrgX1 ag inactive, RGS4 pot inactive, RGS4 block inactive, MrgX1 antag -5.8* and MrgX1 PAM inactive.
Screening Cc1nn(-c2ccccc2)c(NC(=O)c2cccs2)c(-c2ccccc2Cl)c1=O returned MrgX1 ag inactive, RGS4 pot inactive, RGS4 block inactive, MrgX1 antag inactive and MrgX1 PAM inactive.
Screening COc1ccc(NC(=O)CN2C(=O)/C(=C3\SC(=S)N(C4CCS(=O)(=O)C4)C3=O)c3ccccc32)cc1 (stereo not given) returned MrgX1 ag inactive, RGS4 pot inactive, RGS4 block inactive, MrgX1 antag inactive and MrgX1 PAM 11*.
For FC(F)Sc1ccc(NC(=S)NCC2CCCCC2)cc1 the results were MrgX1 ag inactive, RGS4 pot inactive, RGS4 block inactive, MrgX1 antag -5.1* and MrgX1 PAM inactive.
Screening CCCCC(=O)NC(=S)Nc1ccccc1N1CCCCC1 returned MrgX1 ag inactive, RGS4 pot inactive, RGS4 block inactive, MrgX1 antag inactive and MrgX1 PAM inactive.
`Cn1cc(S(=O)(=O)CC(=O)Nc2ccc3c(c2)OCCO3)c2ccccc21` gave MrgX1 ag inactive, RGS4 pot inactive, RGS4 block inactive, MrgX1 antag inactive and MrgX1 PAM inactive.
Screening CC(=O)N1N=C(c2ccc(Cl)cc2)OC1c1ccc(C(C)C)cc1 (stereo not given) returned MrgX1 ag inactive, RGS4 pot -7.9*, RGS4 block inactive, MrgX1 antag inactive and MrgX1 PAM inactive.
CC(C)C1Oc2ccccc2N(CC(=O)NC2CCCCC2)C1=O (stereo not given) was read as MrgX1 ag inactive, RGS4 pot inactive, RGS4 block inactive, MrgX1 antag inactive and MrgX1 PAM inactive.
`Cc1ccc(C(C)C)c(OCCN(C)C)c1` gave MrgX1 ag inactive, RGS4 pot -7.1*, RGS4 block inactive, MrgX1 antag inactive and MrgX1 PAM inactive.
O=C(COC(=O)CCc1ccc(S(=O)(=O)N2CCOCC2)cc1)NCc1ccccc1Cl was read as MrgX1 ag inactive, RGS4 pot inactive, RGS4 block inactive, MrgX1 antag inactive and MrgX1 PAM inactive.
O=C(NCCCN1CCCC1)c1ccc2c(c1)N(Cc1ccccc1)CCS2 was read as MrgX1 ag inactive, RGS4 pot -7.4*, RGS4 block inactive, MrgX1 antag inactive and MrgX1 PAM inactive.
For CC1=NOC(=O)/C1=C/c1ccc(N(C)C)cc1 the results were MrgX1 ag 46*, RGS4 pot inactive, RGS4 block inactive, MrgX1 antag inactive and MrgX1 PAM inactive.
For CCNS(=O)(=O)c1ccc(CCC(=O)N2CCC(C)CC2)cc1 the results were MrgX1 ag inactive, RGS4 pot inactive, RGS4 block inactive, MrgX1 antag inactive and MrgX1 PAM inactive.
For Cc1ccc(SCC(=O)Nc2nnc(C(C)(C)C)s2)cc1 the results were MrgX1 ag inactive, RGS4 pot inactive, RGS4 block inactive, MrgX1 antag inactive and MrgX1 PAM inactive.
Screening NC[C@H](O)c1ccc(O)c(O)c1 returned MrgX1 ag 39*, MrgX1 antag inactive and MrgX1 PAM inactive.
Screening Cc1nnnn1/C(=C\c1ccccc1)C(=O)OCC(=O)NC(C)(C)C returned MrgX1 ag inactive, RGS4 pot inactive, RGS4 block inactive, MrgX1 antag inactive and MrgX1 PAM inactive.
Screening NC1=NC[C@@H](Cc2ccc(O)cc2)N1CCc1cccc2ccccc12 returned MrgX1 ag inactive, RGS4 pot inactive, RGS4 block inactive, MrgX1 antag inactive and MrgX1 PAM inactive.
Screening Cc1ccc(/C=N/NC(=O)c2cccc(S(=O)(=O)Nc3ccccc3Cl)c2)o1 returned MrgX1 ag inactive, RGS4 pot inactive, RGS4 block inactive, MrgX1 antag inactive and MrgX1 PAM 13*.
`CC1=C(C)CS(=O)N(S(=O)(=O)c2ccccc2)C1` (stereo not given) gave MrgX1 ag inactive, RGS4 pot inactive, RGS4 block inactive, MrgX1 antag inactive and MrgX1 PAM inactive.
CCOc1cc(/C=N/NC(=O)C(O)(c2ccccc2)c2ccccc2)ccc1OC(=O)c1ccco1 was read as MrgX1 ag inactive, RGS4 pot -10*, RGS4 block inactive, MrgX1 antag inactive and MrgX1 PAM inactive.
Screening Cc1oc2c(cc(NS(=O)(=O)c3ccc(F)cc3)c3ccccc32)c1C(=O)O returned MrgX1 ag inactive, RGS4 pot inactive, RGS4 block inactive, MrgX1 antag inactive and MrgX1 PAM inactive.
Screening O=C1/C(=C/c2ccccc2)CCC1C1CCCC1 (stereo not given) returned MrgX1 ag inactive, RGS4 pot inactive, RGS4 block inactive, MrgX1 antag inactive and MrgX1 PAM inactive.
O=C(N/N=C/c1ccccn1)c1cc(Br)ccc1O was read as MrgX1 ag 27*, RGS4 pot inactive, RGS4 block inactive, MrgX1 antag inactive and MrgX1 PAM inactive.
